Data: PMC6467790 (Journal of medicinal chemistry, 2018)
Entries after “also recorded” stand apart in the source; their conditions may differ.

Key:
K562 cells = conditions: 10 nM; cited from earlier work
MCF7 cells [1] = experiment: Western blot of histone methylation levels in MCF7 cells; type: cell-based, human
How it was run: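 MCF7 cells were treated with test compound at the indicated concentrations, or 0.1% DMSO, for 30 or 48 h. Total cell lysates were analysed by Western blot with histone methylation antibodies.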

MCF7 cells [2] = experiment: Real-time RT-PCR of KDM5 target genes in MCF7 cells; type: cell-based, human; conditions: MCF7, 1 μM for 2 days
BT474 cells [3] = experiment: Cellular H3K4me3 level in BT474 cells; type: cell-based, human
KDM5B [4] = conditions: cited from earlier work
KDM5B [5] = experiment: AlphaLISA demethylase assay, KDM5B; type: biochemical, human; conditions: AlphaLISA IC50 values; recombinant catalytic domains, same enzyme concentration
KDM5A catalytic domain = experiment: Isothermal titration calorimetry, binding to KDM5A catalytic domain; design: species or system human; conditions: ITC
How it was run: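 Binding was measured by isothermal titration calorimetry with the KDM5A(1−588)ΔAP catalytic-domain construct (internal ARID and PHD1 deleted). KD was the read-out.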

KDM5A(1−739)ΔAP = target: T1, KDM5A(1−739)ΔAP (Homo sapiens, UniProt P29375, DEL88-347); experiment: Promega Succinate-Glo demethylase assay; type: biochemical; conditions: for reversibility of inhibition after buffer exchange / dialysis: [E] = 5 μM, initial [I] = 100 μM, four times of buffer exchange; for dependence of inhibition of KDM5A on αKG concentration: three αKG concentrations (10, 100, 1000 μM), 20 min preincubation; for effect of preincubation with KDM5A on inhibition potency: with or without incubation for 20 min
T1 sequence (P29375 with tags, fused parts or gaps DEL88-347 limits assumed): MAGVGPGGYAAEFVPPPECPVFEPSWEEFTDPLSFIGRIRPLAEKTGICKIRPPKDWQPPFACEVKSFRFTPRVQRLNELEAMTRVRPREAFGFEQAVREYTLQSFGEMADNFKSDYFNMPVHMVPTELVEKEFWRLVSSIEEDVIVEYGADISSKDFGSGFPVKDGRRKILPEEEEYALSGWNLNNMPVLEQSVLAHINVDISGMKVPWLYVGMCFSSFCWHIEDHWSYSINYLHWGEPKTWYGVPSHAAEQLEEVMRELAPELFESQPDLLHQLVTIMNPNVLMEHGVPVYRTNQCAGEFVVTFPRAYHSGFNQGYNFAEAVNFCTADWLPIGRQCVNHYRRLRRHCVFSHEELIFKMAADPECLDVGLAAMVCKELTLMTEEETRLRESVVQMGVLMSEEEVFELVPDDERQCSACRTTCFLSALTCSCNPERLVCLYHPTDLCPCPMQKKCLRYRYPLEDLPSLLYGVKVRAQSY
How it was run: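 Succinate-Glo assay: KDM5A(1−739)ΔAP (0.8 μM) was preincubated 20 min with 2-fold serial dilutions of test compound. Reactions were started with αKG (10, 100 or 1000 μM) plus H3(1−24)K4me3 peptide (60 μM), in 10 μM (NH4)2Fe(SO4)2, 100 μM ascorbate, 50 mM HEPES pH 8.0 and 5% DMSO. They ran 10 min at ambient temperature (n = 3), then succinate detection reagents were added. IC50 came from a four-parameter fit.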

PAMPA permeability assay = type: in vitro ADME; conditions: pH 7.4
KDM4A = target: T2, KDM4A (Homo sapiens, UniProt O75164); experiment: AlphaLISA demethylase assay, KDM4A; type: biochemical
T2 sequence (O75164 1-359 limits assumed): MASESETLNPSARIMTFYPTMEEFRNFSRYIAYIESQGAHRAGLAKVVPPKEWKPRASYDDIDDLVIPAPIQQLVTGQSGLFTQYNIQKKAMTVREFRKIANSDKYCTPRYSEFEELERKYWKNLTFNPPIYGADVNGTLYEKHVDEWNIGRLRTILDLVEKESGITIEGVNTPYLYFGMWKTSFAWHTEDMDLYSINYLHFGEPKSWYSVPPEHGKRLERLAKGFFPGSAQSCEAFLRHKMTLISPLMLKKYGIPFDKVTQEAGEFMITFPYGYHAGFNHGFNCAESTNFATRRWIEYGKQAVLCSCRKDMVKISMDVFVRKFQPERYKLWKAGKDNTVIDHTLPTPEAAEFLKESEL

KDM5A = experiment: ESI mass spectrometry of KDM5A with inhibitors; type: binding, human; conditions: KDM5A 50 μM, inhibitor 0.5 mM, 30 min, ambient temperature
HEK293T = experiment: Bright-field microscopy of live cells, HEK293T; type: cell-based, human; conditions: 24 h, N73: between 5 and 10 μM
MDA-MB-231 = experiment: Bright-field microscopy of live cells, MDA-MB-231; type: cell-based, human; conditions: MDA-MB-231, 24 h; N73: between 5 and 10 μM
MCF7 = experiment: Bright-field microscopy of live cells, MCF7; type: cell-based, human; conditions: MCF7, 24 h; N73: between 5 and 10 μM
[6] = Stability in culture media; type: in vitro ADME; conditions: after 24 h
BT474 cells [7] = experiment: IncuCyte live cell proliferation, BT474; type: cell-based, human
How it was run: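 BT474 cells were treated with test compound. Growth was followed by live-cell imaging every 4 h over 300 h, with percent confluence as the read-out.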

BT474 cells [8] = experiment: Cellular extract experiment, BT474 cells; type: in vitro ADME, human

CN(C)C/C=C/C(=O)Nc1cc2c(Nc3ccc(F)c(Cl)c3)ncnc2cc1O[C@H]1CCOC1 [Afatinib]
cytotoxicity for EGFR expressing K562 cells (K562 cells): complete cytotoxicity

CCOC(=O)CCNc1cc(N2CCc3ccccc3CC2)nc(-c2ccccn2)n1 [GSK-J4]
overall levels of H3K4me3 or H3K27me3 (MCF7 cells [1]; MCF7, same conditions tested): influences little of the overall levels of H3K4me3 or H3K27me3

CCOC(=O)c1ccnc(CNCC(=O)N(CC)CCN(C)C)c1 [KDM5-C70]
increase of expression of STING, MT1F, and MT1H (MCF7 cells [2]): up to 6 fold
cellular H3K4me3 levels (BT474 cells [3]; BT474, 1 μM): increase in cellular H3K4me3 levels
cellular H3K4me3 levels (MCF7 cells [1]; MCF7, 1 μM): increase in cellular H3K4me3 levels
selectivity for the KDM5 family over KDM4A (KDM5B [4]): 10 ×

CN1CCCC1CCOC(c1cc2nccc(C(=O)O)c2s1)c1ccccc1Cl (stereo not drawn) [N49, 2-((2-Chlorophenyl)(2-(1-methylpyrrolidin-2-yl)-ethoxy)methyl)thieno[3,2-b]pyridine-7-carboxylic Acid]
selectivity for KDM5B over KDM4A (KDM5B [5]): 7−8 fold
difference in binding affinity (KD) to KDM5A between N46 and N49 (KDM5A catalytic domain): approximately 2 fold

Nc1cccc(C(OCCN2CCCCC2)c2cc3nccc(C(=O)O)c3s2)c1 (stereo not drawn) [N70, 2-((3-aminophenyl)(2-(piperidin-1-yl)ethoxy)-methyl)thieno[3,2-b]pyridine-7-carboxylic acid]
reversibility of inhibition after buffer exchange / dialysis (KDM5A(1−739)ΔAP): could be reversed after dialysis; also recorded: removes the noncovalent modifying N70 from solution; also recorded: enzyme activity could be restored after buffer exchange
dependence of inhibition of KDM5A on αKG concentration (KDM5A(1−739)ΔAP): αKG-competitive inhibition; also recorded: dependent on αKG concentration
effect of preincubation with KDM5A on inhibition potency (KDM5A(1−739)ΔAP): insensitive
selectivity for KDM5B over KDM4A (KDM5B [5]): 7−8 fold
Papp at 30 min, 0.05 mM (PAMPA permeability assay): 10 to 100 ×10⁻⁶ cm/s
inhibition constants against KDM4A, N70 compared with N71 (KDM4A): about the same

CN(C)C/C=C/C(=O)Nc1cccc(C(OCCN2CCCCC2)c2cc3nccc(C(=O)O)c3s2)c1 (stereo not drawn) [N71, (E)-2-((3-(4-(Dimethylamino)but-2-enamido)-phenyl)(2-(piperidin-1-yl)ethoxy)methyl)thieno[3,2-b]pyridine-7-carboxylic Acid]
covalent modification of KDM5A enzyme by mass spectrometry (KDM5A): covalently modified KDM5A enzyme completely
dependence of inhibition of KDM5A on enzyme concentration (KDM5A(1−739)ΔAP): dependent on enzyme concentration
kinact/KI (KDM5A(1−739)ΔAP): ~8000 M⁻¹ s⁻¹
IC50 value lower than that of N70 (KDM5A(1−739)ΔAP; 100 μM αKG concentration): ~ 50 fold
reversibility of inhibition after buffer exchange / dialysis (KDM5A(1−739)ΔAP): persisted even after dialysis; also recorded: does not perturb N71 complex with KDM5A; also recorded: no effect on the inhibition
dependence of inhibition of KDM5A on αKG concentration (KDM5A(1−739)ΔAP): no significant change to IC50 values with variation in αKG concentration; also recorded: did not appear to be sensitive to the αKG concentration
effect of preincubation with KDM5A on inhibition potency (KDM5A(1−739)ΔAP): increased inhibition potency
cell killing / effect on cell growth (HEK293T): no effect on cell growth
cell killing / effect on cell growth (MDA-MB-231): no effect on cell growth
inhibition constants against KDM4A, N70 compared with N71 (KDM4A): about the same
cell killing / effect on cell growth (MCF7): no effect on cell growth

CC(C)OC(=O)c1ccnc2cc(C(OCCN3CCCCC3)c3cccc(NC(=O)/C=C/CN(C)C)c3)sc12 (stereo not drawn) [N73, Isopropyl (E)-2-((3-(4-(Dimethylamino)but-2-enamido)phenyl)(2-(piperidin-1-yl)ethoxy)methyl)thieno[3,2-b]-pyridine-7-carboxylate]
remained unchanged in culture media [6]: Approximately 80%
cell killing / effect on cell growth (HEK293T): noteworthy difference in cell killing
cell killing / effect on cell growth (MDA-MB-231): noteworthy difference in cell killing
Papp at 30 min, 0.05 mM (PAMPA permeability assay): 10 to 100 ×10⁻⁶ cm/s
cell growth (percent confluence) (BT474 cells [7]; BT474, low doses, period of >12 days): do not affect cell growth
intracellular esterase-mediated conversion of ester N73 to acid N71 (BT474 cells [8]; 24 h): appeared to be inefficient
cell extract level of ester N73 relative to acid N71 (BT474 cells [8]; incubated 24 h, lysed): 100 fold
cellular H3K4me3 methylation levels (BT474 cells [3]; BT474, doses up to 5 μM, 48 h, immunocytochemistry): does not increase H3K4me3 level; also recorded: no impact on cellular H3K4me3 methylation levels
cell killing / effect on cell growth (MCF7): noteworthy difference in cell killing

CC(C)OC(=O)c1ccnc2cc(C(OCCN3CCCCC3)c3cccc(N)c3)sc12 (stereo not drawn) [SI-5, Isopropyl 2-((3-Aminophenyl)(2-(piperidin-1-yl)-ethoxy)methyl)thieno[3,2-b]pyridine-7-carboxylate]
Papp at 30 min, 0.05 mM (PAMPA permeability assay): > 100 ×10⁻⁶ cm/s
growth inhibition (percent confluence) (BT474 cells [7]; BT474, highest concentration tested 28 μM): some growth inhibition at the highest concentration tested
